The text below walks through data of ChEMBL document CHEMBL1151790, “Novel angular furoquinolinones bearing flexible chain as antitumor agent: design, synthesis, cytotoxic evaluation, and DNA-binding studies” (Bioorg Med Chem, 2008).

One assay deals with K562. The assay is described as follows: Cytotoxicity against human K562 cells by MTT assay. The assay is classed as functional, cell-based. The essentials:
(§1)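 Cells run without irradiation; cytotoxicity read by microculture tetrazolium–formazan (MTT) method, reported as IC50.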
A general note: Tetrazolium assays rely on reduction of a dye to a coloured formazan, in cell work by metabolically active cells.

In another assay the test system is HeLa. The assay is described as follows: Cytotoxicity against human HeLa cells by MTT assay. The assay is classed as functional, cell-based. The gist of the method: as §1
The subject of another assay is A549. The assay is described as follows: Cytotoxicity against human A549 cells by SRB assay. Type of assay: functional, cell-based. The gist of the method:
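Cells run without irradiation; cytotoxicity read by sulforhodamine B dye staining, reported as IC50.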
On the technique in general: Sulforhodamine B stains cellular protein and so reports cell mass.

Assay [1] can be described thus: Cytotoxicity against human QGY cells by MTT assay. The assay is classed as functional, cell-based. The essentials: as §1
Assay [2] has as its system DNA. The assay is described as follows: Binding affinity to calf thymus DNA by fluorescence quenching technique. Type of assay: nucleic-acid assay. The following applies: Bos taurus. The essentials:
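Calf-thymus DNA held at 50 µM with compound at […] in Tris–HCl (30 mM, pH 7.5); matching compound-only samples served as controls. Solutions […] 1 day at 25 °C in the dark, then fluorescence wavelength and intensity area measured.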

The test system of another assay is P388. Description: Cytotoxicity against mouse P388 cells by MTT assay. Type of assay: functional, cell-based. The gist of the method: as §1
Assay [3] concerns Escherichia coli. The assay is described as follows: Induction of DNA photocleavage activity in Escherichia coli pBR322 DNA assessed as form 2 […] in presence of irradiation by gel electrophoresis. The gist of the method: (§2)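 pBR322 DNA (25 ng/µL) with compound at several concentrations in Tris–HCl (20 mM, pH 7.5), irradiated 2 h. Analysed on 1% agarose gel with ethidium bromide; supercoiled form I, nicked form II, linear form III; triplicate runs.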

Assay [4] deals with Escherichia coli. The assay is described as follows: Induction of DNA photocleavage activity in Escherichia coli pBR322 DNA assessed as form 3 linear in presence of irradiation by gel electrophoresis. The gist of the method: as §2
For assay [5], the system named is Escherichia coli. The assay is described as follows: Induction of DNA cleavage activity in Escherichia coli pBR322 DNA by gel electrophoresis. The gist of the method: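 Plasmid pBR322 DNA (25 ng/µL) incubated with compound at several concentrations in Tris–HCl (20 mM, pH 7.5), 25 °C, 12 h, no irradiation. Products resolved on 1% agarose with ethidium bromide staining; supercoiled (I), nicked (II), linear (III) forms scored; triplicate.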

Assay [6] has as its system DNA. The assay is described as follows: Binding affinity to calf thymus DNA by circular dichroism spectra. Type of assay: nucleic-acid assay. The following applies: Bos taurus. The gist of the method: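 CD spectra recorded on 10 µM compound with 100 µM calf-thymus DNA in Tris–HCl buffer (pH 7.0), 1-cm quartz cell, 200–600 nm; buffer-alone spectrum subtracted. DNA checked protein-free by A260/A280 1.8–1.9 and quantified from 260 nm absorbance.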
For orientation: Circular dichroism is widely used to follow secondary structure.

Each structure is given as a SMILES string. Active and inactive are the calls of the source. No cut-off for these calls is given here.

As for `Cc1oc2ccc3c(C)cc(=O)n(Cc4ccccc4)c3c2c1C`, the IC50 (in the assay on K562; in the assay with HeLa; in the assay on A549; in [1]; with P388) was more than 100 µM in each case. Also, the Kb with DNA [2] came out at 3.15 ×10⁵ /M.

As for `Cc1oc2ccc3c(C)cc(=O)n(CC#N)c3c2c1C`, the 50% inhibitory concentration (IC50) (in the assay with K562; with HeLa; in the assay with A549; in assay [1]; with P388) was more than 100 µM in each case. In the assay on DNA [2], this compound displayed a Kb of 2.06 ×10⁵ /M.

With `Cc1oc2ccc3c(C)cc(=O)[nH]c3c2c1C`, the IC50 with K562 was more than 100 µM; in the assay with HeLa, 89.2 µM; in the assay on A549, 99.3 µM; in assay [1], 98.9 µM; with P388 it was more than 100 µM. Besides, the result in the assay with Escherichia coli [3] and in the assay on Escherichia coli [4] was Active. Further, in the assay on Escherichia coli [5], the outcome was inactive. The compound also yielded a Kb with DNA [2] of 2.57 ×10⁵ /M.

`Cc1oc2ccc3c(C)cc(=O)n(CCCN(C)C)c3c2c1C`: the IC50 with K562 was determined as 71.1 µM; in the assay with HeLa it was 35 µM; in the assay on A549, 29.6 µM; in [1], 74.9 µM; in the assay with P388, 45.3 µM. Further, in the assay on Escherichia coli [5], the outcome was inactive. Also, the Kb in the assay with DNA [2] was 2.53 ×10⁵ /M.

`CCn1c(=O)cc(C)c2ccc3oc(C)c(C)c3c21`: the IC50 (in the assay on K562; in the assay with HeLa; in the assay on A549; in [1]; in the assay with P388) was more than 100 µM each time. In the assay on DNA [2], the Kb amounted to 2.79 ×10⁵ /M.

Regarding `Cc1oc2ccc3c(C)cc(=O)n(CCN(C)C)c3c2c1C`, the half-inhibitory concentration (IC50) with K562 worked out at 55.7 µM; with HeLa, 39.1 µM; with A549 it was 30.4 µM; in [1], 72.7 µM; with P388, 51.5 µM. The result with Escherichia coli [3], in the assay on Escherichia coli [4] and with DNA [6] was Active. The outcome with Escherichia coli [5] was inactive. Further, in the assay on DNA [2], the Kb is 2.66 ×10⁵ /M.

For the compound `Cc1oc2ccc3c(C)cc(=O)n(CC(=O)NCCN(C)C)c3c2c1C`, the result with Escherichia coli [3] and in the assay with Escherichia coli [4] was Active. The IC50 in the assay with HeLa worked out at 20.7 µM; with A549 it was 20.4 µM; with P388 it was 14.5 µM. Besides, the result in the assay on Escherichia coli [5] was inactive. Besides, the Kb in the assay with DNA [2] came to 1.58 ×10⁵ /M.

Turning to `CCOC(=O)Cn1c(=O)cc(C)c2ccc3oc(C)c(C)c3c21`, the IC50 (in the assay on K562; in the assay on HeLa; with A549; in assay [1]; in the assay with P388) was more than 100 µM in each case. In the assay with DNA [2], this compound showed a Kb of 2.54 ×10⁵ /M.

The compound `Cc1oc2ccc3c(C)cc(=O)n(CC(=O)O)c3c2c1C` showed a 50% inhibitory concentration (IC50) with HeLa of more than 100 µM. Further, the Kb in the assay on DNA [2] came out at 2.69 ×10⁵ /M.

`Cc1oc2ccc3c(C)cc(=O)n(CC[N+](C)(C)C)c3c2c1C`: the IC50 in the assay on HeLa was found to be 49.5 µM. Besides, the Kb in the assay with DNA [2] came to 3.18 ×10⁵ /M.

For orientation: IC50 means the concentration that inhibits the measured activity by half. Lower therefore signals greater potency in that assay.
